Measured values: PMC12279052 (RSC Advances, 2025)

What was measured:
[1] = Thermal stability by TG/DTG; assay type: physicochemical; settings: first decomposition process, 10 K min^−1, argon
Method in brief: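 Simultaneous thermal analysis ran from 30–500 °C at 10 K min−1 on 3–5 mg sample in an Al2O3 crucible, with α-Al2O3 as reference. Argon served as protective gas at 20 mL min−1 and as purge gas at 60 mL min−1.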

[2] = Octanol–water partition coefficient, shake-flask method; assay type: physicochemical
Method in brief: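 Shake-flask partitioning was run at 25 and 37 °C in water, SGF (pH 1.2), SIF (pH 6.8) or SBF (pH 7.4). Fluids were prepared per USP without enzyme and pre-saturated with n-octanol (24 h shaking, 24 h separation). Test compound in buffer-saturated octanol (5 mL) was shaken 24 h with 5 mL octanol-saturated buffer, then centrifuged 10 min. The octanol phase was read by UV at 200 nm, and log Ko/w = log Co/(C−Co).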

[3] = Conductivity in low concentration region; assay type: physicochemical; settings: in water
Method in brief: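 Conductivity of aqueous test compound solutions was measured at each temperature in double-distilled deionized water (0.8 − 1.0 × 10−4 S m−1 at 298.15 K). The digital meter and electrode were calibrated with standard KCl, and the thermostat held ±0.02 K; relative standard uncertainty was ±3%.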

[4] = Aggregation in water by electrical conductivity; assay type: physicochemical; settings: for cmc: conductivity, water; for ionization degree α: micelle (cmc); for ΔG^0m / ΔH^0m / ΔS^0m / −TΔS^0m: micellization (cmc)
Method in brief: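 Conductivity of aqueous test compound solutions was measured with a digital conductivity meter and electrode, calibrated against standard KCl, with a thermostat holding ±0.02 K and ±3% relative uncertainty. cmc and cac were taken from the break points, found by fitting the Aguiar equation. α came from the ratio of post- to pre-transition slopes (A2/A1), and micellization thermodynamic functions from the mass action model.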

[5] = Steady-state fluorescence with pyrene probe; assay type: physicochemical; settings: 298.15 K
Method in brief: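 Pyrene (1 μM) served as probe at 298.15 K. Excitation was 335 nm, emission 355–650 nm, slits 2.5 nm, 700 V, 240 nm min−1, in a 1 cm quartz cuvette. cmc came from a Boltzmann fit of I1/I3 (373/384 nm). For Nagg, test compound at 2.5 cmc was quenched with cetylpyridinium chloride at 0.2–1.0 × 10−4 mol dm−3, and Nagg was derived from linear ln(I0/I) versus [Q].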

[6] = Density measurement, apparent molar volume at infinite dilution in water; assay type: physicochemical; settings: aqueous solution
Method in brief: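 Solution density was measured with a vibrating-tube densitometer calibrated with dry air and double-distilled water, with Peltier temperature control at ±0.01 K and density uncertainty 2.0 × 10−4 g cm−3. Apparent molar volumes were computed versus molality. Infinite-dilution values came from the Redlich–Mayer equation with empirical parameters Sv and Bv.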

[7] = tested on: Escherichia coli ATCC25922; assay: Antibacterial activity, broth dilution MIC; assay type: cell-based; settings: E. coli, n = 3
[8] = tested on: Staphylococcus aureus ATCC29213; assay: Antibacterial activity, broth dilution MIC; assay type: cell-based; settings: S. aureus, n = 3
[9] = tested on: Candida albicans ATCC10231; assay: Antimicrobial activity, broth dilution MIC; assay type: cell-based; settings: C. albicans, n = 3
[10] = tested on: Cutibacterium acnes ATCC6919; assay: Antibacterial activity, broth dilution MIC; assay type: cell-based; settings: C. acnes, n = 3
[11] = tested on: human lung cancer cell line A549; assay: Cell toxicity assay, MTT; assay type: cell-based; settings: A549, MTT, 24 h, n = 3
[12] = tested on: human hepatocellular carcinoma cell line HepG2; assay: Cell toxicity assay, MTT; assay type: cell-based; settings: HepG2, MTT, 24 h, n = 3

CCCCCCCCC(=O)O.O=C1CCC[C@@H]2[C@H]3CCCN4CCC[C@@H](CN12)[C@@H]34 [[Mat][C9]]
T onset (onset decomposition temperature) [1]: 196.3 °C
Log K o/w ([2]; pH = 1.2 (SGF), 25 °C): −0.33
Log K o/w ([2]; pH = 1.2 (SGF), 37 °C): 0.14
Log K o/w ([2]; pH = 6.8 (SIF), 25 °C): 0.02
Log K o/w ([2]; pH = 6.8 (SIF), 37 °C): 0.34
Log K o/w ([2]; pH = 7.0 (ultrapure water), 25 °C): 0.68
Log K o/w ([2]; pH = 7.0 (ultrapure water), 37 °C): 0.81
Log K o/w ([2]; pH = 7.4 (SBF), 25 °C): 0.96
Log K o/w ([2]; pH = 7.4 (SBF), 37 °C): 1.12
Association constant KA ([3]; 298.15 K): 6.74 ± 0.44 dm^3 mol^−1
Limiting molar conductivity Λ0 ([3]; 298.15 K): 47.11 ± 0.02 S cm^2 mol^−1
Association constant KA ([3]; 303.15 K): 4.14 ± 0.68 dm^3 mol^−1
Limiting molar conductivity Λ0 ([3]; 303.15 K): 52.90 ± 0.04 S cm^2 mol^−1
Association constant KA ([3]; 308.15 K): 1.72 ± 1.03 dm^3 mol^−1
Limiting molar conductivity Λ0 ([3]; 308.15 K): 59.10 ± 0.07 S cm^2 mol^−1
cmc ([4]; 293.15 K): 0.00449 mol/kg
cmc ([4]; 298.15 K): 0.00459 mol/kg
cmc ([4]; 303.15 K): 0.00467 mol/kg
cmc ([4]; 308.15 K): 0.00475 mol/kg
cmc ([4]; 313.15 K): 0.00483 mol/kg
ionization degree α ([4]; 293.15 K): 0.8848
ionization degree α ([4]; 298.15 K): 0.8890
ionization degree α ([4]; 303.15 K): 0.8957
ionization degree α ([4]; 308.15 K): 0.8931
ionization degree α ([4]; 313.15 K): 0.8922
ΔG^0m ([4]; 293.15 K): -6.121 kcal/mol
ΔH^0m ([4]; 293.15 K): -0.805 kcal/mol
ΔS^0m ([4]; 293.15 K): 75.88 J mol^−1 K^−1
−TΔS^0m ([4]; 293.15 K): -5.315 kcal/mol
ΔG^0m ([4]; 298.15 K): -6.188 kcal/mol
ΔH^0m ([4]; 298.15 K): -0.767 kcal/mol
ΔS^0m ([4]; 298.15 K): 76.06 J mol^−1 K^−1
−TΔS^0m ([4]; 298.15 K): -5.421 kcal/mol
ΔG^0m ([4]; 303.15 K): -6.243 kcal/mol
ΔH^0m ([4]; 303.15 K): -0.727 kcal/mol
ΔS^0m ([4]; 303.15 K): 76.13 J mol^−1 K^−1
−TΔS^0m ([4]; 303.15 K): -5.516 kcal/mol
ΔG^0m ([4]; 308.15 K): -6.348 kcal/mol
ΔH^0m ([4]; 308.15 K): -0.686 kcal/mol
ΔS^0m ([4]; 308.15 K): 76.88 J mol^−1 K^−1
−TΔS^0m ([4]; 308.15 K): -5.662 kcal/mol
ΔG^0m ([4]; 313.15 K): -6.446 kcal/mol
ΔH^0m ([4]; 313.15 K): -0.643 kcal/mol
ΔS^0m ([4]; 313.15 K): 77.53 J mol^−1 K^−1
−TΔS^0m ([4]; 313.15 K): -5.803 kcal/mol
cmc ([5]; Fluorescence (pyrene I1/I3), water): 0.00461 mol/kg
N agg (aggregation number) ([5]; ST = 2.5 cmc, fluorescence quenching with CPC): 64
Apparent molar volume at infinite dilution V^0 2,φ ([6]; 293.15 K): 353.45 ± 0.11 cm^3 mol^−1
Apparent molar volume at infinite dilution V^0 2,φ ([6]; 298.15 K): 355.41 ± 0.17 cm^3 mol^−1
Apparent molar volume at infinite dilution V^0 2,φ ([6]; 303.15 K): 357.32 ± 0.16 cm^3 mol^−1
Apparent molar volume at infinite dilution V^0 2,φ ([6]; 308.15 K): 360.15 ± 0.14 cm^3 mol^−1
MIC [7]: 30.7 mM
MIC [8]: 7.7 mM
MIC [9]: 0.96 mM
MIC [10]: 3.84 mM
IC50 [11]: 3150 µM
IC50 [12]: 2120 µM
